The values below come from ChEMBL document CHEMBL5149984, “Discovery of HN37 as a Potent and Chemically Stable Antiepileptic Drug Candidate” (J Med Chem, 2021).

The target of data set [1] is Potassium voltage-gated channel subfamily KQT member 2 (Rattus norvegicus) (UniProt O88943). Nature of the data set: Agonist activity at rat Kv7.2 channel expressed in CHO cells assessed as amplitude change of outward current at 10 uM by whole cell patch clamp based electrophysiological method. As to conditions: filed as agonist. The procedure, abridged:
(§1)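 Rat KCNQ2 cotransfected with EGFP plasmid by Lipofectamine 3000 into CHO cells (DMEM/F12, 10% FBS; split 24 h before transfection). Whole-cell recording at room temperature. Pipette: 145 mM KCl, 1 mM MgCl2, 5 mM EGTA, 10 mM HEPES, 5 mM MgATP, pH 7.3. Bath, constantly perfused: 140 mM NaCl, 5 mM KCl, 2 mM CaCl2, 1.5 mM MgCl2, 10 mM glucose, 10 mM HEPES, pH 7.4. Signals filtered at 1 kHz. Compound at 10 μM. I/I0 is outward current amplitude with over without compound. ΔV1/2 is the shift in V1/2 from Boltzmann fits of activation curves. Mean ± SEM.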
On the technique in general: In patch-clamp work, channel activity is measured electrically.

In data set [2] the target is Potassium voltage-gated channel subfamily KQT member 2 (Rattus norvegicus, UniProt O88943). Nature of the data set: Agonist activity at rat KCNQ2 channel expressed in CHO cells by patch clamp method. It is filed as cell-based. The method in brief: (§2)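 Whole-cell patch clamp at room temperature on CHO cells (DMEM/F12, 10% FBS) transiently co-transfected with EGFP and hKCNQ1, rKCNQ2, rKCNQ3 A278T, hKCNQ4 or hKCNQ5; KCNQ2/3 at 1:1 cDNA ratio. Pipette solution 145 mM KCl, 5 mM MgATP, pH 7.3; bath 140 mM NaCl, 5 mM KCl, pH 7.4, under perfusion. V1/2 from Boltzmann fits; I/I0 is current amplitude with versus without compound; n = 4−6.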
Chain of Potassium voltage-gated channel subfamily KQT member 2 (O88943 whole entry, the tested form may be a part): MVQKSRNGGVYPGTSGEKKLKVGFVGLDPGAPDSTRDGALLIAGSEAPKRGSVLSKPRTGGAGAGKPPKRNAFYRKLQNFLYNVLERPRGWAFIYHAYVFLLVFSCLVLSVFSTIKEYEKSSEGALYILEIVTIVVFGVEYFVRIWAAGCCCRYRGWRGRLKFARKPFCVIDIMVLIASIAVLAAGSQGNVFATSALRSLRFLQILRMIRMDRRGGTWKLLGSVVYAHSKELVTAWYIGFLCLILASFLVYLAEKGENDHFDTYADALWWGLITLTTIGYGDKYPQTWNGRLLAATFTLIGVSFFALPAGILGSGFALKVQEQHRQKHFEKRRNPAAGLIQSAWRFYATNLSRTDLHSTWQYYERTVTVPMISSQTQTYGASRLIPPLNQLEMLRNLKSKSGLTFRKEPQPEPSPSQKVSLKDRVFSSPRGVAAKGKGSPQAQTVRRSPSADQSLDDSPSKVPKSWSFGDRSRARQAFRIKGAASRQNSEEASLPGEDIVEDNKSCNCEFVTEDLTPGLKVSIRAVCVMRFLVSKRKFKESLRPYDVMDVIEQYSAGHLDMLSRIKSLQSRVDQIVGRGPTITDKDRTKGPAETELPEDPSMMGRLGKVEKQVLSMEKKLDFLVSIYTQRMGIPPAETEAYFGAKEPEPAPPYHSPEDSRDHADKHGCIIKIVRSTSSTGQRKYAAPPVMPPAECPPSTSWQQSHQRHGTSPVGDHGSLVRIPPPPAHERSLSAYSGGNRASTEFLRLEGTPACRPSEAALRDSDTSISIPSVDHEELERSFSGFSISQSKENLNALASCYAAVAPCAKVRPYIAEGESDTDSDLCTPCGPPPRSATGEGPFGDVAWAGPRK

For data set [3], the species on record is Mus musculus. The data set is described as follows: Anticonvulsant activity in C57BL/6 mouse 6 Hz seizure model at 44 mA measured after 1 hr. It is filed as functional.
Data set [4] addresses Potassium voltage-gated channel subfamily KQT member 2 (Rattus norvegicus) (UniProt O88943). Nature of the data set: Agonist activity at rat Kv7.2 channel expressed in CHO cells assessed as shift of half voltage of maximal activation at 10 uM by whole cell patch clamp based electrophysiological method. As to conditions: filed as agonist. The method in brief:
as §1

The nature of data set [5]: Neurotoxicity in Kunming mouse assessed as motor impairment rate at 60 mg/kg, po after 1 hr by rotarod test. As to conditions: in vivo. In kind it is toxicity, organism-based. The method in brief:
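Male KM mice dosed intragastrically with compound freshly suspended in 0.5% CMC-Na. Rotarod performance scored 1 h after dosing as the fraction of animals showing motor impairment. Fisher's exact test versus vehicle; TD50 from nonlinear dose−response fit.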

For data set [6], the species on record is Mus musculus. Nature of the data set: Anticonvulsant activity in C57BL/6 mouse 6 Hz seizure model at 32 mA measured after 1 hr. It is filed as functional.
The species named for data set [7] is Mus musculus. The data set is described as follows: Anticonvulsant activity in Kunming mouse assessed as reduction in MES-induced seizure after 1 hr. In kind it is functional. The procedure, abridged:
(§3)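 MES test in male KM mice. Compounds freshly suspended in 0.5% CMC-Na and given by gavage at 20 mL/kg; 160 V stimulus through ear clips. Protection scored as absence of hindlimb tonic extension; time course at 0.25, 0.5, 1 and 2 h, otherwise tested at 1 h. ED50 from dose−response by nonlinear regression; Fisher's exact test versus vehicle.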

Data set [8] relates to Mus musculus. The data set is described as follows: Anticonvulsant activity in po dosed MES induced Kunming mouse model of seizure. In kind it is functional. The procedure, abridged: as §3
The species named for data set [9] is Mus musculus. The data set is described as follows: Anticonvulsant activity in Kunming mouse assessed as reduction in Sc-PTZ induced seizure after 1 hr. It is filed as functional. The procedure, abridged:
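sc-PTZ test in male KM mice. Compound suspended in 0.5% CMC-Na and given orally 1 h before PTZ (freshly dissolved in normal saline, 100 mg/kg). Protection against clonic seizures scored; ED50 by nonlinear regression.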

The species named for data set [10] is Mus musculus. Nature of the data set: Anticonvulsant activity in MES induced Kunming mouse model of seizure assessed as EC50 in plasma. It is filed as functional, organism-based. The procedure, abridged: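 After the MES test in KM mice (oral dosing in 0.5% CMC-Na, 1 h), animals were killed immediately and plasma and brain concentrations were measured by LC−MS/MS. EC50 from concentration−response curves of protection against plasma concentration, by nonlinear regression.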

For data set [11], the target named is Potassium voltage-gated channel subfamily KQT member 2/member 3 (Rattus norvegicus, UniProt O88943+O88944). Nature of the data set: Agonist activity at rat KCNQ2/3 channel expressed in CHO cells by patch clamp method. It is filed as cell-based. The procedure, abridged: as §2
Chain of Potassium voltage-gated channel subfamily KQT member 2/member 3 (O88943 whole entry): as the sequence (O88943 whole entry, the tested form may be a part) above
Chain of Potassium voltage-gated channel subfamily KQT member 2/member 3 (O88944 whole entry): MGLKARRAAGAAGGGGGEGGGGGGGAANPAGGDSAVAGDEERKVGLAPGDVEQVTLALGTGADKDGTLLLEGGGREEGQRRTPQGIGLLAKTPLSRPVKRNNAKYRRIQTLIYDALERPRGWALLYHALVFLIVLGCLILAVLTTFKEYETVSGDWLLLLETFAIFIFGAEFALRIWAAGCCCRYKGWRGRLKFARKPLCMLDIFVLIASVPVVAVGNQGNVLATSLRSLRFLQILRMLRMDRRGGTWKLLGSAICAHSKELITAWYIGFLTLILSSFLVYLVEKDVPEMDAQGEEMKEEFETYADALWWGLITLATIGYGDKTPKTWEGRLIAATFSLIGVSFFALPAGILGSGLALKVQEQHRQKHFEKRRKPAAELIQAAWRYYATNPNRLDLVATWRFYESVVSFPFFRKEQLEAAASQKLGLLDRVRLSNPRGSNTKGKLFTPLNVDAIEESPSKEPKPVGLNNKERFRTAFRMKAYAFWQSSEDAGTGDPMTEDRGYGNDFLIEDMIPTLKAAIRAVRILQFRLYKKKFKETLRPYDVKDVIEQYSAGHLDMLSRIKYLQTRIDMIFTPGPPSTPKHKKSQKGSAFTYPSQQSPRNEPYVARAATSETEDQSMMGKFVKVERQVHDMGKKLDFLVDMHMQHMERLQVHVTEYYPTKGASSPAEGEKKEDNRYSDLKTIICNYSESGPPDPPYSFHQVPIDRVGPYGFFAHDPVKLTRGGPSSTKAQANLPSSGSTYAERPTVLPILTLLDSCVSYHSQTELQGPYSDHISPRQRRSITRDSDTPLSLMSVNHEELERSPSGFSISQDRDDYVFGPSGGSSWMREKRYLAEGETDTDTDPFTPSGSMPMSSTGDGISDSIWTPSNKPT
Data set [12] in a line: Half life in Kunming mouse brain at 5 mg/kg, po measured upto 24 hrs by LC-MS/MS method. It is filed as ADME, organism-based. The method in brief:
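Male KM mice (18−24 g) fasted 12 h before and 2 h after dosing, given 5 mg/kg orally in 5% DMSO/5% Tween 80/90% normal saline (n = 3 per time point). Aortic blood taken at 0.25–24 h and whole brain collected. Acetonitrile extraction with internal standard, then LC−MS/MS. Bioavailability calculated against the 2 mg/kg i.v. arm.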

Data set [13] in a line: Tmax in Sprague-Dawley rat at 2 mg/kg, po measured upto 24 hrs by LC-MS/MS method. It is filed as ADME, organism-based. Particulars: in vivo. The method in brief: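 Male SD rats (180–220 g) dosed orally at 2, 6 and 20 mg/kg, handled like the mice: fasting, 5% DMSO/5% Tween 80/saline vehicle, acetonitrile extraction, LC-MS/MS of plasma. In a separate set at 6 mg/kg p.o., blood and brain were sampled together.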

For data set [14], the target named is Cytochrome P450 2C19 (Homo sapiens, UniProt P33261). Nature of the data set: Time dependent inhibition of human liver microsome CYP2C19 preincubated for 0.5 hrs in presence or absence of NADPH followed by substrate addition by LC-MS/MS method. It is filed as ADME, microsomes. The procedure, abridged:
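Human liver microsomes preincubated 0.5 h with 0.10–50 μM test compound, with or without NADPH, then CYP-specific probe substrate added and incubation continued. Metabolite measured by LC-MS/MS; % activity remaining relative to no-compound control; IC50 fitted by Probit model. For CYP3A4, midazolam 1′-hydroxylation and testosterone 6β-hydroxylation were read separately.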

Data set [15] can be described thus: Metabolic stability in rat liver microsomes assessed as half life. In kind it is ADME, Microsome. Background: Liver microsomes are a subcellular fraction often used to study metabolism.

Chain of Potassium voltage-gated channel subfamily KQT member 2 (Rattus norvegicus) (O88943 whole entry, the tested form may be a part): as the sequence (O88943 whole entry, the tested form may be a part) above
Chain of Cytochrome P450 2C19 (P33261 whole entry): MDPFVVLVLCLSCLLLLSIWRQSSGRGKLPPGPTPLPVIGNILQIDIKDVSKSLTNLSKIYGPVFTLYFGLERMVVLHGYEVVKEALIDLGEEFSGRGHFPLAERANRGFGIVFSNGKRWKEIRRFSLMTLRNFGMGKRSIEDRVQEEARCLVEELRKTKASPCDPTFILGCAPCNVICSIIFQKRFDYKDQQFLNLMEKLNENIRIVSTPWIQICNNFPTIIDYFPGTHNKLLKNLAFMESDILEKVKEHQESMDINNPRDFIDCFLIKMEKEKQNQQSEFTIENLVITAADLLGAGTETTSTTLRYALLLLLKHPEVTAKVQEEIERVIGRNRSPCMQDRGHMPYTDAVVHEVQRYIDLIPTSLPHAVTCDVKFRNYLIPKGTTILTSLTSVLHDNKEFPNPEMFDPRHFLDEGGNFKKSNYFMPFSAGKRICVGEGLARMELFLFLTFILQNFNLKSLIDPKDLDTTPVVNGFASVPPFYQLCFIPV

Regarding `CCOC(=O)Nc1ccc(NCc2ccc(F)cc2)cc1N` [EZOGABINE], the values for the Activity in data set [1], in [4] and in data set [5] were 1.79, -33.2 mV and “Non-Toxic”, respectively. Also, the EC50 in [2] was found to be 2040 nM; in data set [10] it was 20 µM; in data set [11], 4150 nM. The ED50 is 102 mg/kg in [3]; 65.9 mg/kg in data set [6]; 38.6 mg/kg in data set [7]; 38.6 mg/kg in [8]; greater than 56 mg/kg in data set [9].

Take `C#CCN(Cc1ccc(F)cc1)c1cc(C)c(NC(=O)OC)c(C)c1`: the Activity is 4.75 in data set [1], -38.5 mV in [4] and “Non-Toxic” in data set [5]. The values for the EC50 in [2], in [10] and in data set [11] were 37 nM, 0.05 µM and 33.1 nM, respectively. The ED50 was found to be 29.9 mg/kg in data set [3]; 16.8 mg/kg in data set [6]; 1.9 mg/kg in data set [7]; 1.9 mg/kg in data set [8]; 9.8 mg/kg in data set [9]. Further, the half-life is 117 min in data set [12] and 23.7 min in data set [15]. The time of peak concentration (Tmax) in data set [13] was determined as 30 min. The compound further yielded a half-inhibitory concentration (IC50) in data set [14] greater than 50 µM.

Broadly, the EC50 is the concentration at which the effect is half-maximal. In general, ED50 refers to the dose at which the effect has come halfway, by size or by number of responders. What is called half-life is how long it takes for the measured level to halve. One may read the Tmax as the time at which the peak concentration occurs. As a reminder, the IC50 is the concentration that gives 50% inhibition. A higher IC50 goes with a need for much substance.
